Experimental findings from PMC3653324 (Translational stroke research, 2012) are described below.

The term IC50 denotes the concentration that gives 50% inhibition. By Papp A→B is commonly meant how fast a substance crosses the layer from the apical side. What is called efflux ratio is the permeability from basolateral to apical divided by that in the opposite direction, in the common usage. In general, EC50 refers to the concentration at which the effect is half-maximal.

Like-named read-outs stand apart in the source and are kept apart here.

The subject of data set [1] is H4IIE cells. It is filed as cell-based. Particulars: 24 hr.
Data set [2] concerns Caspase 3. Description: CeeTox apoptosis. Format: cell-based, rat. Particulars: H4IIE cells; for Caspase 3 Activity (Index/Dose): dose: dose at which the index was seen; for Caspase 3 Activity (Index/Dose): index: index of RFU.
Data set [3] has as its system H4IIE cells. Description: CeeTox analysis composite. It is filed as cell-based, rat. The conditions noted are these: for TC50 for all general toxicity measures (range over endpoints): range across CeeTox endpoints.
The test system of data set [4] is H4IIE cells. Description: CeeTox cellular ATP content. The conditions noted are these: 24 hr.
Data set [5] deals with H4IIE cells. Kind of data set: CeeTox cell mass. The conditions noted are these: 24 hr.
Data set [6] deals with H4IIE cells. Description: CeeTox membrane toxicity. Particulars: 24 hr, α-GST leakage.
Data set [7] concerns Intracellular glutathione (GSH). Description: CeeTox intracellular glutathione. Particulars: H4IIE cells.
Data set [8] deals with 8-Isoprostane (8-ISO). Description: CeeTox lipid peroxidation measured as 8-isoprostane. The conditions noted are these: H4IIE cells, 8-ISO score.
For data set [9], the system named is P-glycoprotein (PgP). Kind of data set: P-glycoprotein. Format: cell-based, rat. The conditions noted are these: H4IIE cells, MTT, 24 hr, single exposure concentration (20 or 50 μM), without CSA.
Data set [10] has as its system S. typhimurium TA989. Description: Ames test for mutagenicity, frame-shift strain. Particulars: first TA98 column; for TA98+S9: with S9, up to 10 μM; for TA98−S9: without S9, up to 10 μM. Format: cell-based. (In general: The Ames test uses bacterial strains that need an amino acid and regain growth without it when mutated back.)
The target in data set [11] is CYP2C9 (Homo sapiens, UniProt P11712). Description: Cloe Screen Cytochrome P450 Inhibition assay. It is filed as in vitro ADME.
In data set [12] the target is CYP3A4 (Homo sapiens, UniProt P08684). Kind of data set: Cloe Screen Cytochrome P450 Inhibition assay. Format: in vitro ADME.
In data set [13] the target is CYP2D6 (Homo sapiens, UniProt P10635). Kind of data set: Cloe Screen Cytochrome P450 Inhibition assay. Format: in vitro ADME. An outline of the steps:
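Run blinded. […] Metabolite formation was monitored by LC-MS/MS. IC50 was calculated from the decrease in metabolite formation relative to vehicle control. Quinidine served as positive control inhibitor.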

Data set [14] has as its target CYP2C19 (Homo sapiens, UniProt P33261). Description: Cloe Screen Cytochrome P450 Inhibition assay. Format: in vitro ADME.
Data set [15] concerns the target T1, CYP1A2 (Homo sapiens, UniProt P05177).
T1 sequence (P05177 1-516): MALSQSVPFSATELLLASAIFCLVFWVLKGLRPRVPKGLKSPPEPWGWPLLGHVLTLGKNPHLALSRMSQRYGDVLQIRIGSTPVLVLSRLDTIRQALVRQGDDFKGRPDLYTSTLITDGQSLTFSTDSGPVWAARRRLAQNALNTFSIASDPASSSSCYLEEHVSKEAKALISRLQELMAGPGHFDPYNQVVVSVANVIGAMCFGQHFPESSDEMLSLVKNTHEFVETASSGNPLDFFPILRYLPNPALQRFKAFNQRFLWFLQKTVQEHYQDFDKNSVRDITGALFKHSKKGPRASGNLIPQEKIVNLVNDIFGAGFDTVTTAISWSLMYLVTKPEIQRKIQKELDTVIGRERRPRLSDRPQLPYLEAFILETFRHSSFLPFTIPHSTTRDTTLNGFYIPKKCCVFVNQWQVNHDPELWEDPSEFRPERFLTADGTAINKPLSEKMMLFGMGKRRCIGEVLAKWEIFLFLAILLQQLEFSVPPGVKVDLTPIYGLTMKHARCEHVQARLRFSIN
Description: Cloe Screen Cytochrome P450 Inhibition assay. Format: in vitro ADME.

In data set [16] the test system is MDR1-MDCK cells. Kind of data set: BBB penetration. The conditions noted are these: classification from Papp A→B and efflux. It is filed as in vitro ADME, canine. An outline of the steps:
(§1)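 MDCK cells transfected with human MDR1 (P-gp) were grown to a confluent monolayer over 4 days. Test compound was added apically, and A→B transport was followed over 60 min; B→A transport was also measured. Compound on each side was quantified by GC/MS. Papp was calculated for both directions, and efflux ratio = Papp B→A/Papp A→B. High BBB potential: Papp A→B ≥3.0×10⁻⁶ cm/s and efflux <3.0.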

Data set [17] concerns P-glycoprotein (MDR1). Description: BBB penetration. The conditions noted are these: dog, MDCK-MDR1. Format: in vitro ADME, canine. An outline of the steps:
as §1

The test system of data set [18] is HT22 cells. Description: In vitro ischemia assay. It is filed as cell-based. The conditions noted are these: Mus musculus, HT-22, read-out: HT22 EC50 (nM). An outline of the steps: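 Mouse HT22 hippocampal cells were grown in DMEM with 10 % FCS and seeded at 5×10^3 cells/well. Next day, medium was changed to DMEM with 7.5 % dialyzed FCS, and cells were exposed to 20 µM iodoacetic acid with or without varying test compound concentrations for 2 h. Medium was then replaced with compound-containing medium without IAA for 20 h. Viability was read by MTT (5 µg/ml, 4 h, 37 °C), solubilized in DMF/SDS pH 4.7, A570.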

For data set [19], the system named is mouse cortical neurons. Description: Cortical neuron glutamate excitotoxicity neuroprotection assay. Format: cell-based. The conditions noted are these: tested at 0.1 μM.

Sequence of CYP2C9 (P11712 whole entry): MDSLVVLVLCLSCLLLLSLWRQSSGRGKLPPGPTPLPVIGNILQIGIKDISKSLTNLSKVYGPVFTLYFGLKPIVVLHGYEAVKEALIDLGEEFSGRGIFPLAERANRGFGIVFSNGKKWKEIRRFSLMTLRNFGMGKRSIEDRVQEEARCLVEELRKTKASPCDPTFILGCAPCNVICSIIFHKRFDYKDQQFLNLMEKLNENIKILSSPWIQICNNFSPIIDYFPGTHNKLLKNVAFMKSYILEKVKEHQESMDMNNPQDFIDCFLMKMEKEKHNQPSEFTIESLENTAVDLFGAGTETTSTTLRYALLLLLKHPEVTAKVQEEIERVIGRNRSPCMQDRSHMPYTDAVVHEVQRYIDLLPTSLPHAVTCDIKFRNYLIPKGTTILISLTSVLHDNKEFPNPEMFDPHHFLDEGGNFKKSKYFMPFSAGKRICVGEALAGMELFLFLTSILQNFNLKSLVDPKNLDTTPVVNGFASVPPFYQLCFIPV
Sequence of CYP3A4 (P08684 2-503): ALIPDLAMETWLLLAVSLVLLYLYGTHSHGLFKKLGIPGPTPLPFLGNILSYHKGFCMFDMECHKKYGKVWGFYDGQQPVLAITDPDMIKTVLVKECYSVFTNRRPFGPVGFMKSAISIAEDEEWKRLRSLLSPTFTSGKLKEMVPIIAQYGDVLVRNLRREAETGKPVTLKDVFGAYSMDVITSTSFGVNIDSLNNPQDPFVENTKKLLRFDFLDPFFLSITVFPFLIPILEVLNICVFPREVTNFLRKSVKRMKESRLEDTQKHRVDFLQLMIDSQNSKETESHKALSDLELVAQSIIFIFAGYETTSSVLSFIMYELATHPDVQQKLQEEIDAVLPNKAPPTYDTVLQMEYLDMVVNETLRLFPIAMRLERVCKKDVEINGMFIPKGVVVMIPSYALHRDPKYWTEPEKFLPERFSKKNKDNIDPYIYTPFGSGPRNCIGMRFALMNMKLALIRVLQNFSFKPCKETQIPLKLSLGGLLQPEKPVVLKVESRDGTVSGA
Sequence of CYP2C19 (P33261 whole entry): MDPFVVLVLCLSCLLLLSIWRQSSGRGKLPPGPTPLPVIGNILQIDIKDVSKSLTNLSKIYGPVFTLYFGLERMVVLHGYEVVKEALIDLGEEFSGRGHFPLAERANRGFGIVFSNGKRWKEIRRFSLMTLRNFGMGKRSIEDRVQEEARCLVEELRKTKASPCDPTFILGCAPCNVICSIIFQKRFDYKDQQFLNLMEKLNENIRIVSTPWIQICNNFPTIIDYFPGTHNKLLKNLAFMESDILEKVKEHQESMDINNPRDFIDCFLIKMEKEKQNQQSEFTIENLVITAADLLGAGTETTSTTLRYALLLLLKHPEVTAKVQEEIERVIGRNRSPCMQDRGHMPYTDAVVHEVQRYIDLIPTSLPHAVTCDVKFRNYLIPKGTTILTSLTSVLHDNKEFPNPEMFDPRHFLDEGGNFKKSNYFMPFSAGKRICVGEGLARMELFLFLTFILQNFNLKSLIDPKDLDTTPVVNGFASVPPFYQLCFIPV
Sequence of CYP2D6 (P10635 whole entry): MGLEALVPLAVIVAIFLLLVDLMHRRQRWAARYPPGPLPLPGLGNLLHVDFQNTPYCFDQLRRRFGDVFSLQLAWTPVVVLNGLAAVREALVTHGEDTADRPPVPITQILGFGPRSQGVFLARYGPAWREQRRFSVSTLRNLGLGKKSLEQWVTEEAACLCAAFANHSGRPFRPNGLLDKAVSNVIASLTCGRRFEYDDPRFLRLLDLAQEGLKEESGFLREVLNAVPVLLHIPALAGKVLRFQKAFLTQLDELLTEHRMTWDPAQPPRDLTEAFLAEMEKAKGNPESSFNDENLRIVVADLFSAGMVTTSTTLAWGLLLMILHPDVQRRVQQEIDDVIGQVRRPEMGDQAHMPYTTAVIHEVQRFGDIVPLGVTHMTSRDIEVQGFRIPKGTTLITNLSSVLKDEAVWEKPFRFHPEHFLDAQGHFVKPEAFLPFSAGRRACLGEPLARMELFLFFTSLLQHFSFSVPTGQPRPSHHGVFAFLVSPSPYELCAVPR

Take `CC[C@@]1(O)C(=O)OCc2c1cc1n(c2=O)Cc2cc3ccccc3nc2-1` [CAMPTOTHECIN, camptothecin, reference compound]: in data set [1], the “MTT TC50” value came out at 3.2 µM. For the same compound, in data set [2], the “Caspase 3 Activity (Index/Dose): dose” value is 100 and the “Caspase 3 Activity (Index/Dose): index” value is on record as 3 (400–600 = 3). Besides, the “TC50 for all general toxicity measures (range over endpoints)” value (shortened to “TC50 … (range over endpoints)”) in data set [3] (H4IIE cells, 24 hr) lay within 3.0 to 5.0 µM. In data set [3] (per standard CeeTox criteria), the “Ctox ranking group: probability of in vivo toxic effects” value is “high probability (1–20 high probability)”. Moreover, the “ATP TC50” value in data set [4] came out at 5.0 µM. For the same compound, the “Cell Mass TC50” value in [5] stood at 3.0 µM. For the same compound, in data set [6], the “MemTox TC50” value is greater than 300 µM. In addition, the “MemTox TC50 (μM)” value in data set [6] (listed as camptothecin) is “not affected”. Further, the “Total GSH TC50” value in [7] stood at 5.0 µM. The “Membrane Lipid Peroxidation” value in data set [8] is 1 (1 = Modest increase with maximum values ≤ 15 pg/mL).
As for `O=c1c(O)c(-c2ccc(O)c(O)c2)oc2c1ccc1ccccc12` [CSMC-6, 3,3',4'-trihydroxy alpha-naphthoflavone], the “MTT TC50” value in [1] worked out at 71 µM. For the same compound, in data set [9], the “% Control(Compound)” value was found to be 68.3 % Control. Moreover, in data set [3] (H4IIE cells, 24 hr, lowest of the CeeTox endpoints), the “minimum TC50” value is 71 µM. Moreover, in [3] (H4IIE cells, 24 hr), the “TC50 … (range over endpoints)” value lay in the range of 71 to 282 µM. For the same compound, the “TA98+S9” value in data set [10] is given as “Negative (Not mutagenic < 10 μM (NEGATIVE))”. Besides, the “TA98−S9” value in data set [10] is listed as “Negative (Not mutagenic < 10 μM (NEGATIVE))”. The IC50 in data set [11] (read-out: CYP2C9 IC50, human liver microsomes, substrate Tolbutamide) is greater than 10 µM; in data set [12] (read-out: CYP3A4 IC50, human liver microsomes, substrate head: Mephenytoin), greater than 10 µM; in [13] (read-out: CYP2D6 IC50, human liver microsomes, substrate DextroM) it was greater than 10 µM; in data set [14] (read-out: CYP2C19 IC50, human liver microsomes, substrate head: Midazolam), greater than 10 µM. For the same compound, the “ATP TC50” value in [4] was found to be 81 µM. Further, the “Cell Mass TC50” value in [5] turned out to be 80 µM. In addition, in [6], the “MemTox TC50” value amounted to 282 µM. For the same compound, the “Total GSH TC50” value in data set [7] was 87 µM. In addition, the “Membrane Lipid Peroxidation” value in data set [8] came out at 0.
As to `CCCc1ccc2oc(-c3ccc(O)c(O)c3)c(O)c(=O)c2c1` [CSMC-13, 6-propyl-3,3',4'-trihydroxy flavone], the “MTT TC50” value in [1] stood at 83 µM. For the same compound, the “Caspase 3 Activity (Index/Dose): dose” value in data set [2] is given as 100. Also, the “Caspase 3 Activity (Index/Dose): index” value in [2] is on record as 1 (0–200 = 1). Further, the “% Control(Compound)” value in data set [9] came to 87.9 % Control. The “TA98+S9” value in [10] is “Negative (Not mutagenic < 10 μM (NEGATIVE))”. Besides, the “TA98−S9” value in data set [10] is “Negative (Not mutagenic < 10 μM (NEGATIVE))”. The IC50 was greater than 25 µM in data set [15]; greater than 10 µM in data set [11]; greater than 10 µM in data set [12]; greater than 10 µM in [13]; greater than 10 µM in data set [14]. Moreover, the “BBB Potential” value in data set [16] was “low”. Besides, the Papp A→B at 60 min in [17] came to 0.1 ×10⁻⁶ cm/s. Further, the efflux ratio at 60 min in data set [17] is 1. For the same compound, in [4], the “ATP TC50” value is 58 µM. The “Cell Mass TC50” value in data set [5] was determined as 78 µM. In addition, the “MemTox TC50” value in data set [6] is greater than 300 µM. Moreover, the “Total GSH TC50” value in [7] worked out at 252 µM. For the same compound, the “Membrane Lipid Peroxidation” value in [8] is given as 2 (2 = Concentration related increase with maximum values ≥ 15 pg/mL).
On to `O=c1cc(-c2cc(O)c(O)c(O)c2)oc2ccccc12` [CSMC-19, 3',4',5'-trihydroxyflavone], for which, in data set [1], the “MTT TC50” value is greater than 300 µM. In addition, the “Caspase 3 Activity (Index/Dose): dose” value in data set [2] stood at 300. The “Caspase 3 Activity (Index/Dose): index” value in [2] is 1 (0–200 = 1). Moreover, the “% Control(Compound)” value in data set [9] amounted to 88.4 % Control. Moreover, the “TA98+S9” value in [10] is “Negative (Not mutagenic < 10 μM (NEGATIVE))”. Also, the “TA98−S9” value in [10] is “Negative (Not mutagenic < 10 μM (NEGATIVE))”. The IC50 was greater than 25 µM in [15]; greater than 10 µM in data set [11]; greater than 10 µM in data set [12]; greater than 10 µM in [13]; greater than 10 µM in data set [14]. This compound had an apical-to-basolateral permeability (Papp A→B) at 60 min in data set [17] of 105 ×10⁻⁶ cm/s. The efflux ratio at 60 min in [17] amounted to 0.01. Moreover, the “ATP TC50” value in [4] worked out at 256 µM. For the same compound, the “Cell Mass TC50” value in data set [5] was greater than 300 µM. In data set [6], the “MemTox TC50” value was greater than 300 µM. In addition, the “Total GSH TC50” value in data set [7] was greater than 300 µM. The “Membrane Lipid Peroxidation” value in data set [8] is listed as 2 (2 = Concentration related increase with maximum values ≥ 15 pg/mL).
On to `O=c1c(O)c(-c2ccc(O)c(O)c2)oc2cc(O)ccc12` [Fisetin, 3,3',4',7-tetrahydroxyflavone, reference compound], for which, in [18], the EC50 amounted to 4000 nM. Moreover, the “Neuroprotection of mouse cortical neurons against glutamate” value in data set [19] was “did not confer neuroprotection”. The “BBB Potential” value in data set [16] was “low”. For the same compound, in [17], the Papp A→B at 60 min stood at 2.96 ×10⁻⁶ cm/s and the efflux ratio at 60 min was found to be 0.7.
For the compound `C=C(C)[C@H]1Cc2c(ccc3c2O[C@@H]2COc4cc(OC)c(OC)cc4[C@@H]2C3=O)O1` [ROTENONE, rotenone, reference compound], the “MTT TC50” value in [1] was determined as 0.19 µM. In addition, the “TC50 … (range over endpoints)” value in data set [3] (H4IIE cells, 24 hr) is 0.05 to 3.88 µM. Also, the “ATP TC50” value in data set [4] was 0.05 µM. The “Cell Mass TC50” value in data set [5] was determined as 0.09 µM. For the same compound, in data set [6], the “MemTox TC50” value turned out to be 3.88 µM. Moreover, the “Total GSH TC50” value in [7] is 0.03 µM. Further, the “Membrane Lipid Peroxidation” value in [8] is listed as 2 (2 = Concentration related increase with maximum values ≥ 15 pg/mL).
